Measured values as given in paper PMC4764993 (Canadian journal of physiology and pharmacology, 2015).

Molecular target: MMP-9 (Homo sapiens, UniProt P14780)
Assay: In-vitro MMP-9 cleavage assay of synthetic OPN-peptides
Assay type: biochemical
Details: active MMP-9, 20:1 (w/w), 37 °C, 24 h; MS/MS identification of fragments
How it was run: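 Synthetic N-acetylated, C-amidated mouse OPN peptides, each spanning a candidate cleavage site mid-sequence, incubated with active MMP-9 at 20:1 (w/w) in 1× zymogram developing buffer, 37 °C, 24 h. Controls lacked enzyme or peptide. Reactions C18-desalted, then LC-MS/MS (5–45% acetonitrile over 20 min; MS resolution 70 000, MS2 17 500). Fragments compared against both controls.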

Sequence of MMP-9 (P14780 107-707 limits assumed, species assumed): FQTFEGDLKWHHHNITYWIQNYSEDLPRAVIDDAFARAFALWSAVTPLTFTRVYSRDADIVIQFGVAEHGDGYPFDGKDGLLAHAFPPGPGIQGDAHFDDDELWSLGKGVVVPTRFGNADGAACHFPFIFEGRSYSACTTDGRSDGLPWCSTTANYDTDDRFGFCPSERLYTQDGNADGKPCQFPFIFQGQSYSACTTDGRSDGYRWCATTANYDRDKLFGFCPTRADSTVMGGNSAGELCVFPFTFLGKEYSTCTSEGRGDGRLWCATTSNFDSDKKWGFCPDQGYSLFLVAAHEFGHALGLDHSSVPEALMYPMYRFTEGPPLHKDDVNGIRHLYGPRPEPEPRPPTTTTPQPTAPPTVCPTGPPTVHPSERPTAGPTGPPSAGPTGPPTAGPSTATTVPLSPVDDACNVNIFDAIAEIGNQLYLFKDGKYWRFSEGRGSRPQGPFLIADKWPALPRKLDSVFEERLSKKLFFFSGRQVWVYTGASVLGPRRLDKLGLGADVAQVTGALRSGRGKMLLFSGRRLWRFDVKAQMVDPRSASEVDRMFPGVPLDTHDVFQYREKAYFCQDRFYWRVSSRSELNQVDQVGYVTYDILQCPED

Row | Substance | MMP-9 cleavage site(s) found in the synthetic peptide
1 | Ac-NGRGDSLAYGLRSKSRSFQV-NH2 [GL fragment] | GL (position 151–152)
2 | Ac-SLDVIPVAQLLSMPSDQDNN-NH2 [LL fragment] | AQ and LL; position 193-194 and 195-196
